The record followed here is ChEMBL document CHEMBL4364271, “Unveiling the Importance of Amide Protons in CSP:ComD Interactions in Streptococcus pneumoniae” (ACS Med Chem Lett, 2019).

The species named for one data set is Homo sapiens. Put plainly: Metabolic stability in aqueous ammonium carbonate solution assessed as trypsin/chymotrypsin (unknown origin)-mediated drug degradation by measuring half life at 0.05 ug/ml incubated in shaking conditions and measured for 24 hrs by RP-HPLC analysis.
Data set [1] in a line: Agonist activity at ComD1 receptor in Streptococcus pneumoniae D39 harboring pcomX/lacZ reporter gene incubated for 30 mins by ONPG based beta-galactosidase assay. The method in brief: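 Dose-response in wild-type lacZ reporter strains (comX promoter; D39 for ComD1, TIGR4 for ComD2) producing native CSP. Peptides tested over a range of concentrations. β-gal read-out (Miller units) normalized to native CSP. EC50 reported with 95% confidence interval.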

Data set [2] concerns Streptococcus pneumoniae D39. Put plainly: Agonist activity at ComD1 receptor in Streptococcus pneumoniae D39 harboring pcomX/lacZ reporter gene at 10 uM incubated for 30 mins by ONPG based beta-galactosidase assay relative to native CSP1. The method in brief: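 Single-dose screen of synthetic peptide at 10 μM in wild-type reporter strains (D39 for ComD1, TIGR4 for ComD2) producing their own CSP and carrying lacZ under the comX promoter. β-gal activity in Miller units normalized to native CSP (CSP1 or CSP2, 100%); DMSO 0%. Triplicates over three separate trials.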

The test system of data set [3] is Streptococcus pneumoniae TIGR4. Put plainly: Antagonist activity at ComD2 receptor in Streptococcus pneumoniae TIGR4 harboring pcomX/lacZ reporter gene assessed as inhibition of CSP2-stimulated maximum signal at 10 uM preincubated for 30 mins followed by 250 nM CSP2 addition by ONPG based beta-galactosidase assay relative to native CSP2. Put shortly: (§1)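 Inhibition screen: peptides at 10 μM against CSP1 50 nM (D39, ComD1) or CSP2 250 nM (TIGR4, ComD2), in comX-lacZ reporter strains. β-gal Miller units normalized to CSP alone (100%) and DMSO (0%). Triplicates over three separate trials.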

In data set [4] the test system is Streptococcus pneumoniae D39. Put plainly: Antagonist activity at ComD1 receptor in Streptococcus pneumoniae D39 harboring pcomX/lacZ reporter gene assessed as inhibiton of CSP1-stimulated maximum signal at 10 uM preincubated for 30 mins followed by 50 nM CSP1 addition by ONPG based beta-galactosidase assay relative to native CSP1. Put shortly: as §1
Data set [5] in a line: Solubility of the compound in ammonium carbonate solution at pH 8. Format: physicochemical. The note with it: buffer.
Data set [6] in a line: Antagonist activity at ComD2 receptor in Streptococcus pneumoniae TIGR4 harboring pcomX/lacZ reporter gene assessed as inhibition of CSP2-stimulated maximum signal preincubated for 30 mins followed by 250 nM native CSP2 addition by ONPG based beta-galactosidase assay. The method in brief:
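Comx-lacZ β-gal reporter inhibition in D39 (ComD1, CSP1 50 nM) or TIGR4 (ComD2, CSP2 250 nM). Peptides tested over a range of concentrations against the stimulating CSP. Miller units normalized to CSP alone. IC50 given with 95% confidence interval.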

Calls of active or inactive are those of the source. The calls are words filed in the database; no cut-off is given here. Non-standard residues stand in square brackets, D forms with d. Residues, ends and D or L forms follow the SMILES beside them. NMeE = CN[C@@H](CCC(=O)O)C(=O)O; NMeM = CN[C@@H](CCSC)C(=O)O

Take `CC[C@H](C)[C@H](NC(=O)[C@H](Cc1ccccc1)NC(=O)[C@H](CC(=O)O)NC(=O)[C@H](CCCNC(=N)N)NC(=O)[C@H](Cc1ccccc1)NC(=O)[C@H](Cc1ccccc1)NC(=O)[C@H](CCCCN)NC(=O)[C@H](CO)NC(=O)[C@H](CC(C)C)NC(=O)[C@H](CCCNC(=N)N)NC(=O)[C@H](CCSC)NC(=O)[C@@H](N)CCC(=O)O)C(=O)N[C@@H](CC(C)C)C(=O)N[C@@H](CCC(N)=O)C(=O)N[C@@H](CCCNC(=N)N)C(=O)N[C@@H](CCCCN)C(=O)N[C@@H](CCCCN)C(=O)O`: the T1/2 in the data set filed under Homo sapiens was 1.5 h. In data set [1], the EC50 turned out to be 10 nM.

Take `CC[C@H](C)[C@H](NC(=O)[C@H](CCCNC(=N)N)NC(=O)[C@H](CCSC)N(C)C(=O)[C@@H](N)CCC(=O)O)C(=O)N[C@@H](CO)C(=O)N[C@@H](CCCNC(=N)N)C(=O)N[C@H](C(=O)N[C@H](C(=O)N[C@@H](CC(C)C)C(=O)N[C@@H](CC(=O)O)C(=O)N[C@@H](Cc1ccccc1)C(=O)N[C@@H](CC(C)C)C(=O)N[C@@H](Cc1ccccc1)C(=O)O)[C@@H](C)CC)[C@@H](C)CC` (H-E[NMeM]RISRIILDFLF-OH): in data set [2], the outcome was inactive. Besides, in data set [3], the inhibition is greater than 50%. Also, in data set [4], the inhibition entry is “inactive”. Besides, the solubility entry in data set [5] is “Insoluble”. In data set [6], the IC50 was greater than 1000 nM.

Take `CC[C@H](C)[C@H](NC(=O)[C@H](CCCNC(=N)N)NC(=O)[C@H](CCSC)NC(=O)[C@H](CCC(=O)O)NC)C(=O)N[C@@H](CO)C(=O)N[C@@H](CCCNC(=N)N)C(=O)N[C@H](C(=O)N[C@H](C(=O)N[C@@H](CC(C)C)C(=O)N[C@@H](CC(=O)O)C(=O)N[C@@H](Cc1ccccc1)C(=O)N[C@@H](CC(C)C)C(=O)N[C@@H](Cc1ccccc1)C(=O)O)[C@@H](C)CC)[C@@H](C)CC` (H-[NMeE]MRISRIILDFLF-OH): the outcome in data set [2] was inactive. For the same compound, the inhibition in data set [3] is greater than 50%. Also, the inhibition entry in data set [4] was “inactive”. In data set [5], the solubility entry was “Insoluble”. In addition, the half-maximal inhibitory concentration (IC50) in data set [6] is greater than 1000 nM.
